According to ChEMBL document CHEMBL4325934, “Discovery of 12-Thiazole Abietanes as Selective Inhibitors of the Human Metabolic Serine Hydrolase hABHD16A” (ACS Med Chem Lett, 2018):
The source made the active and inactive calls. The rule behind the calls is not given here.

Experiments:
[1] = molecular target: T1, Phosphatidylserine lipase ABHD16A (Homo sapiens) (UniProt O95870); assay: Inhibition of human ABHD16A expressed in HEK293 cells assessed as residual activity at 10 uM preincubated for 30 mins followed by 1-LG substrate addition and measured after 90 to 120 mins by fluorometric assay relative to control; type: cell-based
T1 sequence (whole entry): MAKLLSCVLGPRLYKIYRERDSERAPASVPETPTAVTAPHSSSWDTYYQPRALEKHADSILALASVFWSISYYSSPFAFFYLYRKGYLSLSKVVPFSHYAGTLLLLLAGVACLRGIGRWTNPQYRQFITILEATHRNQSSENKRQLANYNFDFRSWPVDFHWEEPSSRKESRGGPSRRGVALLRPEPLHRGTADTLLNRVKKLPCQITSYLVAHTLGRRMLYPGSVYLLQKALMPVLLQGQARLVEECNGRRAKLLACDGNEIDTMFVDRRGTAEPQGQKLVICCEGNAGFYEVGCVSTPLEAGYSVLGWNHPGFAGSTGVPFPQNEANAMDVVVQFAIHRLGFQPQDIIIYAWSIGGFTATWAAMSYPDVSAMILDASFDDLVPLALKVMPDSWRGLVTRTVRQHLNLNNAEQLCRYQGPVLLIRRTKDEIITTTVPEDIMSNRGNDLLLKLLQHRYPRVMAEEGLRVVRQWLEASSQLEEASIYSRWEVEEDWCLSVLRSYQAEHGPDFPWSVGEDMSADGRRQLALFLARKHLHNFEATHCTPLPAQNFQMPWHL
In short: (§1)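 Lysates of HEK293 cells transiently overexpressing human ABHD16A were pretreated 30 min with DMSO (control) or inhibitor, then 1-LG substrate was added (25 µM final), and liberated glycerol was measured. The single-concentration screen was at 10 µM, reported as % control activity (mean ± SD, n=2-3). Dose-responses used four concentrations (0.1-100 µM), duplicate wells, two independent experiments.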

[2] = molecular target: T2, ABHD12 (lysophosphatidylserine lipase) (Homo sapiens, UniProt Q8N2K0); assay: Inhibition of human ABHD12 expressed in HEK293 cells assessed as residual activity at 10 uM preincubated for 30 mins followed by 1-AG substrate addition and measured after 90 to 120 mins by fluorometric assay relative to control; type: cell-based; conditions: HEK293 cells that express human ABHD12, probe 1-AG, read-out: Activity
T2 sequence (Q8N2K0 whole entry): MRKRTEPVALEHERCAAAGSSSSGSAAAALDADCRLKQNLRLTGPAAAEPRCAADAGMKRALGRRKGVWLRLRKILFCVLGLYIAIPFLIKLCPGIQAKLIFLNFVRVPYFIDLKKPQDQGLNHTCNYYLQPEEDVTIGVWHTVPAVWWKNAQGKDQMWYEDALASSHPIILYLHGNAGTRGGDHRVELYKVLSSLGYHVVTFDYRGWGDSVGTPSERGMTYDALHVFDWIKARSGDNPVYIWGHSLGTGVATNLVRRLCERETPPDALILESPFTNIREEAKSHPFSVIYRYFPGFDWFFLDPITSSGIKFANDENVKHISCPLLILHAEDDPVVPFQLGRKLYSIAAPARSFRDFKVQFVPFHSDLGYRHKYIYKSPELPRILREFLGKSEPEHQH
In short: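 Screened at 10 µM in lysates of HEK293 cells overexpressing human ABHD12, given as remaining hydrolase activity relative to control (mean ± SD, n=2-3).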

[3] = molecular target: T3, Phosphatidylserine lipase ABHD16A (Homo sapiens, UniProt O95870); assay: Inhibition of human ABHD16A expressed in HEK293 cells preincubated for 30 mins followed by 1-LG substrate addition and measured after 90 to 120 mins by fluorometric assay; type: cell-based; in short: as §1
T3 sequence (O95870 whole entry): T1 sequence (whole entry)

[4] = molecular target: T3, Phosphatidylserine lipase ABHD16A; assay: Reversible inhibition of human ABHD16A expressed in HEK293 cells preincubated for 30 mins followed by 40 fold compound dilution and subsequent 1-LG substrate addition and measured at 30 mins time interval for 120 mins by fluorometric assay; type: cell-based
In short: (§2)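 Reversibility test: hABHD16A-HEK293 lysate treated with inhibitor was rapidly diluted 40-fold before substrate addition. Inhibitor range extended up to 1 mM, and potency was compared with the routine assay (30 min pretreatment, 1-LG hydrolysis, glycerol read-out). Mean ± SD from two independent experiments.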

[5] = molecular target: T1, Phosphatidylserine lipase ABHD16A (Homo sapiens); assay: Inhibition of human ABHD16A expressed in HEK293 cells assessed as residual activity at 100 uM preincubated for 30 mins followed by 1-LG substrate addition and measured after 90 to 120 mins by fluorometric assay relative to control; type: cell-based; in short: as §1
[6] = molecular target: T1, Phosphatidylserine lipase ABHD16A (Homo sapiens); assay: Ratio of IC50 for reversible inhibition of human ABHD16A expressed in HEK293 cells to IC50 for inhibition of human ABHD16A expressed in HEK293 cells; type: cell-based; in short: as §2
[7] = molecular target: T4, Phosphatidylserine lipase ABHD16A (Rattus norvegicus) (UniProt Q6MG55); assay: Inhibition of TAMRA-FP binding to ABHD16A in rat cerebellar membranes preincubated for 1 hr followed by TAMRA-FP addition measured after 1 hr by fluorescence based ABPP analysis; type: cell membranes; conditions: Cerebellum, Membrane
T4 sequence (whole entry): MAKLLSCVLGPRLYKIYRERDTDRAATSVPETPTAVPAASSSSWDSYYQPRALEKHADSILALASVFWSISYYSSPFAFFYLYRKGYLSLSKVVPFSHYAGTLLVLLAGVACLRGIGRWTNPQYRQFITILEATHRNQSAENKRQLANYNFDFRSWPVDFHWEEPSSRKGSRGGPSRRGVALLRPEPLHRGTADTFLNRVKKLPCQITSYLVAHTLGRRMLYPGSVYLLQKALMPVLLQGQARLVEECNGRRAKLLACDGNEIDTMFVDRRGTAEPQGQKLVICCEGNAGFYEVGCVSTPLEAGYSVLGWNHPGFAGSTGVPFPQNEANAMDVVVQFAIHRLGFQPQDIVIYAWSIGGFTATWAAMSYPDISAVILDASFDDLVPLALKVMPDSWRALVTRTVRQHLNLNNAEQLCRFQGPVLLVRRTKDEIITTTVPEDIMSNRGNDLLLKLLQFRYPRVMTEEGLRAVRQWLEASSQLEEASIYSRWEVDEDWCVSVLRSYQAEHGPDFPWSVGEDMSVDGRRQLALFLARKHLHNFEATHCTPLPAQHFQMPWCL
In short: (§3)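 Competitive ABPP in rat cerebellar membrane proteome: the proteome was pretreated with inhibitor, then labelled with the TAMRA-FP probe, and loss of band labelling was read by fluorescence. Reversible test inhibitors were used at 20 and 200 µM.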

[8] = molecular target: T4, Phosphatidylserine lipase ABHD16A (Rattus norvegicus); assay: Inhibition of TAMRA-FP binding to ABHD16A in rat cerebellar membranes at 200 uM preincubated for 1 hr followed by TAMRA-FP addition measured after 1 hr by fluorescence based ABPP analysis; type: cell membranes; conditions: Cerebellum, Membrane; in short: as §3
[9] = molecular target: T1, Phosphatidylserine lipase ABHD16A (Homo sapiens); assay: Inhibition of TAMRA-FP binding to human ABHD16A expressed in HEK293 cells at 20 to 200 uM preincubated for 1 hr followed by TAMRA-FP addition measured after 1 hr by fluorescence based ABPP analysis; type: cell-based
[10] = molecular target: T1, Phosphatidylserine lipase ABHD16A (Homo sapiens); assay: Potency index, ratio of tetrahydrolipstatin IC50 to compound IC50 for inhibition of ABHD16A (unknown origin)
[11] = molecular target: T4, Phosphatidylserine lipase ABHD16A (Rattus norvegicus); assay: Inhibition of TAMRA-FP binding to ABHD16A in rat cerebellar membranes at 1 uM preincubated for 1 hr followed by TAMRA-FP addition measured after 1 hr by fluorescence based ABPP analysis; type: cell membranes; conditions: Cerebellum, Membrane
In short: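 Competitive ABPP on rat cerebellar membrane proteome. Proteome was pretreated with inhibitor, then labeled with the serine hydrolase probe TAMRA-FP. Loss of labeling of the band migrating at ~63 kDa, assigned as ABHD16A, was the read-out.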

[12] = molecular target: T4, Phosphatidylserine lipase ABHD16A (Rattus norvegicus); assay: Inhibition of TAMRA-FP binding to ABHD16A in rat cerebellar membranes at 10 uM preincubated for 1 hr followed by TAMRA-FP addition measured after 1 hr by fluorescence based ABPP analysis; type: cell membranes; conditions: Cerebellum, Membrane
[13] = molecular target: Acyl-protein thioesterase 1 (Rattus norvegicus) (UniProt P70470); assay: Binding affinity to LYPLA1 in rat cerebellar membranes at 10 uM measured after 1 hr by fluorescence based ABPP analysis; type: cell membranes; conditions: Cerebellum, Membrane
[14] = molecular target: Acyl-protein thioesterase 2 (Rattus norvegicus) (UniProt Q9QYL8); assay: Binding affinity to LYPLA2 in rat cerebellar membranes at 10 uM measured after 1 hr by fluorescence based ABPP analysis; type: cell membranes; conditions: Cerebellum, Membrane; in short: as §3
Chain of Acyl-protein thioesterase 2 (Rattus norvegicus) (Q9QYL8 whole entry): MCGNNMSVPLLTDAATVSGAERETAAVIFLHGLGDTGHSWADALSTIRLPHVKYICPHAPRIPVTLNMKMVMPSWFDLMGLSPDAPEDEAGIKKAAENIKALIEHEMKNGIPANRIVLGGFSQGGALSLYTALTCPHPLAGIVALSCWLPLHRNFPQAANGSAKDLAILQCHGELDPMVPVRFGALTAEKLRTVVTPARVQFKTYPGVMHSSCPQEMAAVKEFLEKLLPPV

Chain of Acyl-protein thioesterase 1 (Rattus norvegicus) (P70470 whole entry): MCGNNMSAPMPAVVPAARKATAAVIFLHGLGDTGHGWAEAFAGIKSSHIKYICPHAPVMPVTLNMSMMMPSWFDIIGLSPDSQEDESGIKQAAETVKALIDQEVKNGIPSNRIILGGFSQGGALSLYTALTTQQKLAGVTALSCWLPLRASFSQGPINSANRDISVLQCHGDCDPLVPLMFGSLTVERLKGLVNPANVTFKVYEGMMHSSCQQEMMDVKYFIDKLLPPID

Row | SMILES | Activity [1] | activity at 10 µM [2] | also measured
1 | COC(=O)[C@]1(C)CCC[C@]2(C)c3cc(-c4csc(C)n4)c(C(C)C)cc3CC[C@@H]12 | 23% | 100% | IC50 [3]: 3.4 to 3.6 µM; IC50 [4]: 41.1 µM; Activity [5]: 12%; Ratio IC50 [6]: 11.4; inhibition [7]: Dose-dependent effect
2 | COC(=O)[C@]1(C)CCC[C@]2(C)c3cc(-c4csc(-c5ccccc5Cl)n4)c(C(C)C)cc3CC[C@@H]12 | 86.6% | 101% | –
3 | CC[n+]1c(-c2cc3c(cc2C(C)C)CC[C@H]2[C@](C)(C(=O)OC)CCC[C@]32C)csc1C | 81.5% | 91.1% | –
4 | CC(C)c1cc2c(cc1-c1cscn1)[C@@]1(C)CCC[C@@](C)(C(N)=O)[C@@H]1CC2 | 82.1% | 98.7% | –
5 | COC(=O)[C@]1(C)CCC[C@]2(C)c3cc(-c4csc(-c5ccc(Cl)cc5)n4)c(C(C)C)cc3CC[C@@H]12 | 99.3% | 96.6% | –
6 | COC(=O)[C@]1(C)CCC[C@]2(C)c3cc(-c4cscn4)c(C(C)C)cc3CC[C@@H]12 | 50.3% | 91.5% | –
7 | COC(=O)[C@]1(C)CCC[C@]2(C)c3cc(-c4csc[n+]4C)c(C(C)C)cc3CC[C@@H]12 | 80.1% | 91.1% | –
8 | CC(C)c1cc2c(cc1-c1cscn1)[C@@]1(C)CCC[C@@](C)(C(=O)O)[C@@H]1CC2 | 91.5% | 98.4% | –
9 | COC(=O)[C@]1(C)CCC[C@]2(C)c3cc(-c4csc(C#N)n4)c(C(C)C)cc3CC[C@@H]12 | 42.8% | 94.3% | IC50 [3]: 4.9 to 5.2 µM; IC50 [4]: 31.6 µM; Activity [5]: 25%; Ratio IC50 [6]: 6.4; inhibition [8]: Active; inhibition [9]: inactive
10 | CC(C)c1cc2c(cc1-c1csc(N)n1)[C@@]1(C)CCC[C@@](C)(C(N)=O)[C@@H]1CC2 | 80% | 96.9% | –
11 | Cc1nc(-c2cc3c(cc2C(C)C)CC[C@H]2[C@](C)(C(N)=O)CCC[C@]32C)cs1 | 80.6% | 99.6% | –
12 | COC(=O)[C@]1(C)CCC[C@]2(C)c3cc(-c4csc(-c5ccccc5)n4)c(C(C)C)cc3CC[C@@H]12 | 73.8% | 89.8% | –
13 | CC(C)c1cc2c(cc1-c1cscn1)[C@@]1(C)CCC[C@@](C)(C(=O)OCCO)[C@@H]1CC2 | 62.9% | 77.8% | –
14 | CCOC(=O)c1nc(-c2cc3c(cc2C(C)C)CC[C@H]2[C@](C)(C(=O)OC)CCC[C@]32C)cs1 | 48.7% | 73.8% | –
15 | COc1nn(-c2ccc(F)cc2)c(=O)o1 | – | – | Ratio IC50 [10]: 5.3; inhibition [11]: Active
16 | Cc1nc(-c2cc3c(cc2C(C)C)CC[C@H]2[C@](C)(CO)CCC[C@]32C)cs1 | 66.3% | 98.7% | –
17 | CCCCCCCCCCCCCC1OC(=O)/C1=C\CCCCC(N)=O (configuration not stated) | – | – | Ratio IC50 [10]: 1.3
18 | COC(=O)[C@]1(C)CCC[C@]2(C)c3cc(-c4csc(N)n4)c(C(C)C)cc3CC[C@@H]12 | 58.2% | 103% | –
19 | CC(C)c1cc2c(cc1-c1cscn1)[C@@]1(C)CCC[C@@](C)(CO)[C@@H]1CC2 | 65.9% | 96.3% | –
20 | CC(C)c1cc2c(cc1-c1csc(N)n1)[C@@]1(C)CCC[C@@](C)(CO)[C@@H]1CC2 | 74.6% | 87.8% | –
21 | COC(=O)[C@]1(C)CCC[C@]2(C)c3cc(-c4csc(C)[n+]4C)c(C(C)C)cc3CC[C@@H]12 | 82.7% | 92.8% | –
22 | Cc1nc(-c2cc3c(cc2C(C)C)CC[C@H]2[C@](C)(C(=O)O)CCC[C@]32C)cs1 | 98.4% | 102% | –
23 | CCCCCCCCCCC[C@@H](C[C@@H]1OC(=O)[C@H]1CCCCCC)OC(=O)[C@H](CC(C)C)NC=O | – | – | inhibition [12]: Active
24 | CCCCCCCCCC[C@@H]1C(=O)O[C@H]1CCc1ccc(OC)c(OC)c1 [PALMOSTATIN B] | – | – | Ratio IC50 [10]: 1.7; IC50 [3]: 0.099 to 0.105 µM; IC50 [4]: 0.057 µM; Ratio IC50 [6]: 1.8; inhibition [12]: Active; Activity [13]: Active; Activity [14]: Active
